In ChEMBL document CHEMBL1135527, “Synthesis and evaluation of 2'-substituted 4-(4'-carboxy- or 4'-carboxymethylbenzylidene)-N-acylpiperidines: highly potent and in vivo active steroid 5alpha-reductase type 2 inhibitors” (J Med Chem, 2002):

How the values were obtained:
[1] = target: T1, 3-oxo-5-alpha-steroid 4-dehydrogenase 1 (Rattus norvegicus) (UniProt P24008); test: Inhibition of Steroid 5-alpha-reductase type I of rat ventral prostate (RVP); format: tissue-based; parameters: concentration or dose not given beside the values; settings: Prostate gland, concentration not given here
T1 sequence (whole entry): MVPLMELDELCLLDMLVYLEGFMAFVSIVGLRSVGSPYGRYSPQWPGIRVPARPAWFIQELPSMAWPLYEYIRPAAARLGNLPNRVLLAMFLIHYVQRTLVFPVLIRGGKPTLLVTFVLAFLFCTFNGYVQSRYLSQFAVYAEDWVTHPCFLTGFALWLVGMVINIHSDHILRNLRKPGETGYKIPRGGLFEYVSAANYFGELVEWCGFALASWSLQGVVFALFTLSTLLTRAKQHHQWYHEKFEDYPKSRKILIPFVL
Summary of the method: (§1)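 Rat ventral prostate 105000g pellet made in 20 mM phosphate pH 6.6 with […] and 1 mM DTT at 0–4 °C. About 250 μg protein incubated 30 min at 37 °C in 40 mM phosphate pH 6.6 with 200 μM NADPH, 0.21 μM [1,2-³H]testosterone and 2% DMSO. Ether extraction, radio-HPLC of T and DHT. % inhibition at 10 μM or IC50; duplicates.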

[2] = target: T2, 3-oxo-5-alpha-steroid 4-dehydrogenase 1 (Homo sapiens) (UniProt P18405); test: Inhibition of Steroid 5-alpha-reductase type I of human DU 145 prostatic tumor cell line, at 10 uM
T2 sequence (whole entry): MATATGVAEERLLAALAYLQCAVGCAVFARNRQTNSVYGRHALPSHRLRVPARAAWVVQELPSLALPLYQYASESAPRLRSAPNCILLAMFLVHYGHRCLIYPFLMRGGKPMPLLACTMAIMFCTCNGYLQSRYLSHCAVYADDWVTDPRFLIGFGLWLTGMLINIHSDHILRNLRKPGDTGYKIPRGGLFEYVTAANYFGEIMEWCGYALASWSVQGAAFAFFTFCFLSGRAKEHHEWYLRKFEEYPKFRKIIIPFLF
Summary of the method: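 Intact DU145 cells (type 1 source) seeded at 180 000/well and left to adhere overnight. Compound added in DMSO to complete medium, then 6 h at 37 °C in 5% CO2 with [³H]androstenedione, 5 nM. Medium extracted twice with ether, steroids separated by radio-HPLC. Product formed expressed as % of triplicate no-inhibitor controls; screened at 10 μM.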

[3] = target: T3, 3-oxo-5-alpha-steroid 4-dehydrogenase 2 (Rattus norvegicus, UniProt P31214); test: (§2) Inhibition of Steroid 5-alpha-reductase type 2 of rat ventral prostate (RVP); format: tissue-based, Prostate gland
T3 sequence (P31214 whole entry): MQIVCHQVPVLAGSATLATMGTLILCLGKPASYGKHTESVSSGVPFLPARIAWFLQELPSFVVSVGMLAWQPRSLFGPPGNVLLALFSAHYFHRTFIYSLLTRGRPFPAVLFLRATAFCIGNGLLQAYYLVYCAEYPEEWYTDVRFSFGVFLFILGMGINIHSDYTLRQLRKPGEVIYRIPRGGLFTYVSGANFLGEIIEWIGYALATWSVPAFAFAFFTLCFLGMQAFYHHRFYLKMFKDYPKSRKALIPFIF
Summary of the method: (§3)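 Type 2 source: rat ventral prostate homogenized in citrate buffer pH 5.5, 105000g pellet. About 250 μg protein incubated 30 min at 37 °C in 40 mM citrate pH 5.5 with 200 μM NADPH, 0.21 μM [1,2-³H]testosterone and 2% DMSO. NaOH stop, ether extraction, radio-HPLC of T/DHT. Result given as % inhibition at 10 μM or IC50, run in duplicate.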

[4] = target: T4, 3-oxo-5-alpha-steroid 4-dehydrogenase 2 (Homo sapiens, UniProt P31213); test: Inhibition of Steroid 5-alpha-reductase type 2 from human benign prostatic hyperplasia (BPH) tissue
T4 sequence (P31213 whole entry): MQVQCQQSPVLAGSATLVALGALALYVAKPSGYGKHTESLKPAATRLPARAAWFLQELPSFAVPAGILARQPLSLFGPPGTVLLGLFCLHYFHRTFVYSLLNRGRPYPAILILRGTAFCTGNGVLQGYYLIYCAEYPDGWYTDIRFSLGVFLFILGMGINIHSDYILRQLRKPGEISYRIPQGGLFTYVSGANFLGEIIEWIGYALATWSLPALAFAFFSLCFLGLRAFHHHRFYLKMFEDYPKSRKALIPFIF
Summary of the method: (§4)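 Human BPH prostate 105000g pellet (nuclei, mitochondria, microsomes) prepared in citrate buffer pH 5.5. Incubation of about 125 μg protein for 30 min at 37 °C in 40 mM citrate pH 5.5 with 100 μM NADPH, 0.21 μM [1,2-³H]testosterone and 2% DMSO. Reaction stopped with NaOH, steroids extracted with ether, T/DHT separated by radio-HPLC. Single 10 μM test or IC50; duplicates.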

[5] = target: T5, 3-oxo-5-alpha-steroid 4-dehydrogenase 1 (Rattus norvegicus, UniProt P24008); test: Inhibition of Steroid 5-alpha-reductase type I from rat ventral prostate (RVP); format: tissue-based, Prostate gland; summary of the method: as §1
T5 sequence (P24008 whole entry): T1 sequence (whole entry)

[6] = target: T6, 3-oxo-5-alpha-steroid 4-dehydrogenase 2 (Rattus norvegicus) (UniProt P31214); test: as §2; parameters: concentration or dose not given beside the values; settings: Prostate gland, concentration not given here; summary of the method: as §3
T6 sequence (whole entry): T3 sequence (P31214 whole entry)

[7] = target: 3-oxo-5-alpha-steroid 4-dehydrogenase 2 (Homo sapiens, UniProt P31213); test: In vitro inhibitory activity against Steroid 5-alpha-reductase type 2 of human benign prostatic hyperplasia (BPH) tissue; summary of the method: as §4
[8] = target: T7, 3-oxo-5-alpha-steroid 4-dehydrogenase 2 (Homo sapiens) (UniProt P31213); test: Percent of inhibition at 10 benign prostatic hyperplasia (BPH) tissue; settings: concentration not given here; summary of the method: as §4
T7 sequence (whole entry): T4 sequence (P31213 whole entry)

[9] = target: T5, 3-oxo-5-alpha-steroid 4-dehydrogenase 1; test: In vitro inhibitory activity against Steroid 5-alpha-reductase type I of rat ventral prostate (RVP); format: tissue-based, Prostate gland; summary of the method: as §1
[10] = target: T7, 3-oxo-5-alpha-steroid 4-dehydrogenase 2 (Homo sapiens); test: Percent of inhibition against Steroid 5-alpha-reductase type 2 of human uM; settings: concentration not given here; summary of the method: as §4

Compound | inhibition [1] [%] | inhibition [2] [%] | IC50 [3] [µM] | IC50 [4] [µM] | IC50 [5] [µM] | inhibition [6] [%] | further results
O=C(O)c1ccc(C=C2CCN(C(=O)C(C3CCCCC3)C3CCCCC3)CC2)cc1 [listing 1 of 2 here] | 51 | 46 |  |  |  |  | 
O=C(O)c1ccc(C=C2CCN(C(=O)C34CC5CC(CC(C5)C3)C4)CC2)c(F)c1 |  | 20 | 3.5 | 0.21 | 2.7 |  | 
O=C(O)Cc1ccc(C=C2CCN(C(=O)C(C3CCCCC3)C3CCCCC3)CC2)c(F)c1 [listing 1 of 2 here] |  | 4 |  |  |  |  | 
O=C(O)c1ccc(C=C2CCN(C(=O)CC(c3ccccc3)c3ccccc3)CC2)cc1 |  | 8 | 0.88 | 1.1 | 1.6 |  | 
O=C(O)c1ccc(OC2CCN(C(=O)C34CC5CC(CC(C5)C3)C4)CC2)cc1 | 18 | 7 |  | 0.43 |  | 21 | 
O=C(O)Cc1ccc(C=C2CCN(C(=O)C(C3CCCCC3)C3CCCCC3)CC2)c(F)c1 [listing 2 of 2 here] |  |  | 0.038 | 0.007 | 3.2 |  | 
O=C(O)c1ccc(C=C2CCN(C(=O)C(C3CCCCC3)C3CCCCC3)CC2)cc1 [listing 2 of 2 here] |  |  | 0.08 | 0.06 |  |  | 
COc1cc(C(=O)O)ccc1C=C1CCN(C(=O)C(c2ccccc2)c2ccccc2)CC1 |  | 8 | 0.94 | 3.5 | 1.9 |  | 
O=C(O)Cc1ccc(C=C2CCN(C(=O)C(c3ccccc3)c3ccccc3)CC2)cc1 |  |  |  |  | 4.5 | 63 | IC50 [7]: 0.075 µM
COc1cc(C(=O)O)ccc1C=C1CCN(C(=O)C(C2CCCCC2)C2CCCCC2)CC1 | 55 | 5 |  | 0.13 |  | 43 | 
CC(C)(C)OC(=O)N1CCC(Oc2ccc(C(=O)O)cc2)CC1 | 4 | 2 |  |  |  | 12 | inhibition [8]: 7.8%
O=C(O)c1ccc(C=C2CCN(C(=O)C(c3ccccc3)c3ccccc3)CC2)cc1 |  | 26 | 0.37 | 0.53 | 3.4 |  | 
O=C(O)Cc1ccc(C=C2CCN(C(=O)C(C3CCCCC3)C3CCCCC3)CC2)cc1 | 66 | 6 |  | 0.006 |  | 56 | 
O=C(O)c1ccc(C=C2CCN(C(=O)C(C3CCCCC3)C3CCCCC3)CC2)c(F)c1 [listing 1 of 2 here] |  | 12 |  |  |  |  | 
O=C(O)c1ccc(C=C2CCN(C(=O)N(c3ccccc3)c3ccccc3)CC2)cc1 |  | 22 | 0.69 | 0.83 | 0.54 |  | 
O=C(O)c1ccc(OC2CCN(C(=O)C(c3ccccc3)c3ccccc3)CC2)cc1 | 62 |  |  |  |  | 58 | IC50 [7]: 1.3 µM
O=C(O)c1ccc(C=C2CCN(C(=O)C34CC5CC(CC(C5)C3)C4)CC2)cc1 |  | 44 | 2.5 | 0.26 | 5.6 |  | 
O=C(O)c1ccc(C=C2CCN(C(=O)C(C3CCCCC3)C3CCCCC3)CC2)c(F)c1 [listing 2 of 2 here] |  |  | 3 | 0.011 |  |  | IC50 [9]: 1.8 µM
O=C(O)c1ccc(OC2CCN(C(=O)N(c3ccccc3)c3ccccc3)CC2)cc1 | 53 | 10 |  |  |  | 50 | inhibition [10]: 68%
O=C(O)c1cccc(C=C2CCN(C(=O)C(C3CCCCC3)C3CCCCC3)CC2)c1 | 35 |  |  |  |  | 25 | IC50 [7]: 0.7 µM
COc1cc(C(=O)O)ccc1C=C1CCN(C(=O)C23CC4CC(CC(C4)C2)C3)CC1 | 52 | 10 |  | 1.2 |  | 51 | 
O=C(O)c1cccc(C=C2CCN(C(=O)C(c3ccccc3)c3ccccc3)CC2)c1 | 49 | 6 |  |  |  | 43 | inhibition [8]: 57%
O=C(O)c1ccc(C=C2CCN(C(=O)C(c3ccccc3)c3ccccc3)CC2)c(F)c1 |  | 2 | 1.1 | 0.41 | 1.1 |  | 
